The nature of assay [1]: Displacement of [3H]flumazenil form benzodiazepine-binding site of GABA(A) receptor in rat cortical membrane after 30 mins by glass fiber filtration assay. It is filed as cell membranes. To be noted: in the assay text read “after 40 mins” for “after 30 mins”. An outline of the steps: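 Rat cortex homogenized in 30 mM Tris–HCl pH 7.4, washed by 27,000g spins, held at 37 °C for 30 min, stored at −20 °C. Membranes (1 mg original tissue/0.55 mL) in 50 mM Tris–citrate pH 7.1 with 1 nM final [3H]flumazenil, 40 min at 0–4 °C. GF/C filtration. Nonspecific binding with 1 µM clonazepam. IC50 from 4–6 concentrations; Ki = IC50/(1+L/KD).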
A general note: In a radioligand displacement assay an active substance lowers the binding of a labelled ligand.

The target of assay [2] is T1, GABA-A receptor; alpha-1/beta-3/gamma-2 (Homo sapiens, UniProt P14867+P18507+P28472).
T1 sequence (P14867 whole entry): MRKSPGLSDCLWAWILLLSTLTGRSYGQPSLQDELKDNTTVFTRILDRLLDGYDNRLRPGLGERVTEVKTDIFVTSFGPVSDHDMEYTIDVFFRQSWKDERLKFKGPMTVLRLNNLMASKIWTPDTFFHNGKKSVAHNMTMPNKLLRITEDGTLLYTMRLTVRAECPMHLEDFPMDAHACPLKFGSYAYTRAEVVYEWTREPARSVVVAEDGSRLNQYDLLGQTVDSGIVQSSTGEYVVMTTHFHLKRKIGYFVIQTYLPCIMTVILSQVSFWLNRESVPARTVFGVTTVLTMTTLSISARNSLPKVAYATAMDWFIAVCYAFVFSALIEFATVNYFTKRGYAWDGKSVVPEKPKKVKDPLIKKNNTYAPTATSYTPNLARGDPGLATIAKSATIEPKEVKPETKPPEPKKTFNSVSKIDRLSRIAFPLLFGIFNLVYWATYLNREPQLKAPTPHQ
T1 sequence (P18507 whole entry): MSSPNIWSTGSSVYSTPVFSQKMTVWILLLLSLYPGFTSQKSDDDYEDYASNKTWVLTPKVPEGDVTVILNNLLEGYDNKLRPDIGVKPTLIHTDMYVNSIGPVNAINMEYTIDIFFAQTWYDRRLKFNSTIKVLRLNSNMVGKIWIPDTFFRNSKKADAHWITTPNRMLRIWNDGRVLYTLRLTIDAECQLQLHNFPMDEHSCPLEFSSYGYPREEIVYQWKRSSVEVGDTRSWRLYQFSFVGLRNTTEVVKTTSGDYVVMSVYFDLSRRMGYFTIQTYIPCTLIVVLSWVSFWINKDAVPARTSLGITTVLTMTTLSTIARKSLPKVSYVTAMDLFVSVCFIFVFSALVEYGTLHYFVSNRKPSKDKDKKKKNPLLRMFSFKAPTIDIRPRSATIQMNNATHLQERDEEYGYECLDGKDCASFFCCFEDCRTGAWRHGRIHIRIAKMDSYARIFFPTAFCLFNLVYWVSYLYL
T1 sequence (P28472 whole entry): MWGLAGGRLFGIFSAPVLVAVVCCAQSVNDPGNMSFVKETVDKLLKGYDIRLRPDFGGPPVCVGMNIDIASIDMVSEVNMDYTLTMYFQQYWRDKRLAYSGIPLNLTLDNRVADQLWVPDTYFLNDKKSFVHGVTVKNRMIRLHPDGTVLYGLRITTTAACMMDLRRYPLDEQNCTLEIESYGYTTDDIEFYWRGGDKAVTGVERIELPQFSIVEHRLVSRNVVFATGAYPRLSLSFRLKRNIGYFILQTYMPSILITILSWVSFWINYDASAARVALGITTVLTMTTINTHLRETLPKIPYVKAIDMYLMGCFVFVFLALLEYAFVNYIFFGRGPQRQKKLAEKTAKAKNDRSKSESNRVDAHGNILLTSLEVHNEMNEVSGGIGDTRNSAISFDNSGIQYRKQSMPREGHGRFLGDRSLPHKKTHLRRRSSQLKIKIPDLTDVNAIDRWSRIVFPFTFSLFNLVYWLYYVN
Kind of assay: Displacement of [3H]flumazenil human recombinant alpha1beta3gamma2 GABA(A) receptor expressed in HEK293 cells after 30 mins by glass fiber filtration assay. To be noted: in the assay text read “after 40 mins” for “after 30 mins”. It is filed as cell-based. In a few lines: (§1)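 HEK cell membranes carrying human receptors in 50 mM Tris–citrate pH 7.1 with 1 nM final [3H]flumazenil, incubated 40 min on ice (0–4 °C). Filtered on GF/C and washed with ice-cold buffer. Clonazepam 1 µM final defined nonspecific binding. IC50 from 4–6 test concentrations, converted by Ki = IC50/(1+L/KD). Mean ± SD of three determinations.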

The target of assay [3] is T2, GABA-A receptor; alpha-3/beta-3/gamma-2 (Homo sapiens, UniProt P18507+P28472+P34903).
T2 sequence (P18507 whole entry): T1 sequence (P18507 whole entry)
T2 sequence (P28472 whole entry): T1 sequence (P28472 whole entry)
T2 sequence (P34903 whole entry): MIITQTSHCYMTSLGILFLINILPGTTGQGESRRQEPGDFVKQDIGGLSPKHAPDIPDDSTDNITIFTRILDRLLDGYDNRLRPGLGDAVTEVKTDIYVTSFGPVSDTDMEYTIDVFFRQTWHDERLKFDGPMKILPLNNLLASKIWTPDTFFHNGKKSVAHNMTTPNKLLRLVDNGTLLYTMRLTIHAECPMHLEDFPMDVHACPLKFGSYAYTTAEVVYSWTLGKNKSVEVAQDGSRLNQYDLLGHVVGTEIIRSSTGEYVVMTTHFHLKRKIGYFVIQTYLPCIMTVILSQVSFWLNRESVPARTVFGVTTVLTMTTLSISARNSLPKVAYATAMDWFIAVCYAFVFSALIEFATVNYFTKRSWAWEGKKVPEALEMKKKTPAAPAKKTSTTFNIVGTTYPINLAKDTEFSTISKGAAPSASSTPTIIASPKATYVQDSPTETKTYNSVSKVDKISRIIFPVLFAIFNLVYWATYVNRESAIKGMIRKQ
Kind of assay: Displacement of [3H]flumazenil human recombinant alpha3beta3gamma2 GABA(A) receptor expressed in HEK293 cells after 30 mins by glass fiber filtration assay. It is filed as cell-based. Conditions: in the assay text read “after 40 mins” for “after 30 mins”. An outline of the steps: as §1

Assay [4] concerns the target T3, GABA-A receptor; alpha-5/beta-3/gamma-2 (Homo sapiens, UniProt P18507+P28472+P31644).
T3 sequence (P18507 whole entry): T1 sequence (P18507 whole entry)
T3 sequence (P28472 whole entry): T1 sequence (P28472 whole entry)
T3 sequence (P31644 whole entry): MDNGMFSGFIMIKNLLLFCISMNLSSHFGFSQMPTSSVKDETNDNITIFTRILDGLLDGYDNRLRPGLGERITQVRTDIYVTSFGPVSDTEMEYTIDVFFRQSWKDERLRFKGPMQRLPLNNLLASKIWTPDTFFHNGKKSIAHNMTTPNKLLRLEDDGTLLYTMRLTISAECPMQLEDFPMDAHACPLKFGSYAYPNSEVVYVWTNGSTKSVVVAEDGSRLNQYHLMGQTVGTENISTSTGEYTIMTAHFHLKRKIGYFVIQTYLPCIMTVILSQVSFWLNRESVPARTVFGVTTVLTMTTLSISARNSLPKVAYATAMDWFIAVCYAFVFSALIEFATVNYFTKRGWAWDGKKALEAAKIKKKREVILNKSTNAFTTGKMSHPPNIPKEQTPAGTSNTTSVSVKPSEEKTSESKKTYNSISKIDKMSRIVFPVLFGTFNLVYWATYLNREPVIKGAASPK
Kind of assay: Displacement of [3H]flumazenil human recombinant alpha5beta3gamma2 GABA(A) receptor expressed in HEK293 cells after 30 mins by glass fiber filtration assay. It is filed as cell-based. To be noted: in the assay text read “after 40 mins” for “after 30 mins”. An outline of the steps: as §1

In assay [5] the target is T4, GABA-A receptor; alpha-2/beta-3/gamma-2 (Homo sapiens, UniProt P18507+P28472+P47869).
T4 sequence (P18507 whole entry): T1 sequence (P18507 whole entry)
T4 sequence (P28472 whole entry): T1 sequence (P28472 whole entry)
T4 sequence (P47869 whole entry): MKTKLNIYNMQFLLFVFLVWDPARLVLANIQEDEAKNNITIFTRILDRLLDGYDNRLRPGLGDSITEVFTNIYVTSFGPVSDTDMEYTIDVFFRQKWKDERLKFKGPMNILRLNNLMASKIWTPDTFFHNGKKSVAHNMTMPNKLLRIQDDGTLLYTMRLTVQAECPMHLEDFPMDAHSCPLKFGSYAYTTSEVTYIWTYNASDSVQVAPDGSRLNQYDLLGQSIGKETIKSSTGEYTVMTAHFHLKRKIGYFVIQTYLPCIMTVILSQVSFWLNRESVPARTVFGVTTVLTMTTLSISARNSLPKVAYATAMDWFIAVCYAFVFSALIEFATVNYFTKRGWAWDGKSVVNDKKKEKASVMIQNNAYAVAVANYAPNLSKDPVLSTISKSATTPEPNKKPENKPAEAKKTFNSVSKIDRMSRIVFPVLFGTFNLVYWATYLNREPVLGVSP
Kind of assay: Displacement of [3H]flumazenil human recombinant alpha2beta3gamma2 GABA(A) receptor expressed in HEK293 cells after 30 mins by glass fiber filtration assay. It is filed as cell-based. Conditions: in the assay text read “after 40 mins” for “after 30 mins”. In a few lines: as §1

The species entered for assay [6] is Homo sapiens. Kind of assay: Selectivity ratio of Ki for human recombinant alpha2beta3gamma2 GABA(A) receptor to Ki for human recombinant alpha1beta3gamma2 GABA(A) receptor. In a few lines: (§2)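 Ratio of the Ki at the named subtype to the Ki at α1β3γ2. Both Ki values come from [3H]flumazenil (1 nM) displacement on membranes of HEK cells with human receptors, run 40 min at 0–4 °C with GF/C filtration. Ki = IC50/(1+L/KD).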

The species entered for assay [7] is Homo sapiens. Kind of assay: Selectivity ratio of Ki for human recombinant alpha3beta3gamma2 GABA(A) receptor to Ki for human recombinant alpha1beta3gamma2 GABA(A) receptor. In a few lines:
as §2

The species named for assay [8] is Homo sapiens. Kind of assay: Selectivity ratio of Ki for human recombinant alpha5beta3gamma2 GABA(A) receptor to Ki for human recombinant alpha1beta3gamma2 GABA(A) receptor. An outline of the steps: as §2

Drawing on ChEMBL document CHEMBL1641431, “Triazoloquinazolinediones as novel high affinity ligands for the benzodiazepine site of GABA(A) receptors” (Bioorg Med Chem, 2011), this text covers Ki and Ratio Ki for 18 compounds.

Usually Ki stands for the dissociation constant of the complex between target and ligand, obtained from inhibition or displacement. The compound `Cc1ccc(-n2nc3c4cc(CCc5ccc(-c6ccccc6)cc5)ccc4[nH]c(=O)n3c2=O)cc1` registered an inhibition constant (Ki) in assay [1] of 1570 nM.

In the case of `Cc1ccc(-n2nc3c4cc(CCc5ccccc5)ccc4[nH]c(=O)n3c2=O)cc1`, the inhibition constant (Ki) came to 4 nM in assay [1]; 3.6 nM in assay [2]; 9.7 nM in assay [3]; 66 nM in assay [4]; 65 nM in assay [5]. Besides, the Ratio Ki in assay [6] stood at 18.

Take `Cc1ccc(-n2nc3c4cc(CCc5ccccn5)ccc4[nH]c(=O)n3c2=O)cc1`: in assay [1], the affinity corresponds to a Ki of 0.53 nM.

Turning to `O=c1[nH]c2ccc(Br)cc2c2nn(-c3ccc(Cl)cc3)c(=O)n12`, in assay [1], the Ki turned out to be 0.6 nM.

`O=c1[nH]c2ccc(Br)cc2c2nn(-c3ccccc3)c(=O)n12`: in assay [1], the affinity corresponds to a Ki of 0.24 nM.

Consider `Cc1ccc(-n2nc3c4cc(CCc5ccsc5)ccc4[nH]c(=O)n3c2=O)cc1`, for which the Ki in assay [1] came to 0.94 nM; in assay [2], 0.14 nM; in assay [3], 0.71 nM; in assay [4], 3.6 nM; in assay [5], 1.7 nM. Besides, the Ratio Ki is 5 in assay [7] and 26 in assay [8].

Take `Cc1ccc(-n2nc3c4cc(CCc5cccc(O)c5)ccc4[nH]c(=O)n3c2=O)cc1`: affinity in assay [1] was put at a Ki of 12.4 nM.

Compound `O=c1[nH]c2ccc(Br)cc2c2nn(-c3ccccc3F)c(=O)n12` had a Ki in assay [1] of 0.2 nM.

Consider `Cc1ccc(-n2nc3c4cc(CCc5ccc(Oc6ccccc6)cc5)ccc4[nH]c(=O)n3c2=O)cc1`, for which, in assay [1], the affinity, expressed as Ki, was 123 nM.

In turn, `Cc1ccc(-n2nc3c4cc(Cc5ccccc5)ccc4[nH]c(=O)n3c2=O)cc1` came in with a Ki in assay [1] of 1 nM.

For `Cc1ccc(-n2nc3c4cc(Cc5ccsc5)ccc4[nH]c(=O)n3c2=O)cc1`, the affinity in assay [1], expressed as Ki, was 0.23 nM.

`Cc1ccc(-n2nc3c4cc(Br)ccc4[nH]c(=O)n3c2=O)cc1` showed a Ki in assay [1] of 0.47 nM.

With `Cc1ccc(-n2nc3c4cc(CCc5ccncc5)ccc4[nH]c(=O)n3c2=O)cc1`, in assay [1], affinity was put at a Ki of 0.17 nM.

In the case of `Cc1ccc2[nH]c(=O)n3c(=O)n(-c4ccccc4)nc3c2c1`, the Ki in assay [1] turned out to be 0.62 nM; in assay [2] it was 0.43 nM; in assay [3], 1.3 nM; in assay [5] it was 1 nM. In addition, in assay [6], the Ratio Ki came to 2.

Take `Cc1ccc(-n2nc3c4cc(C#Cc5ccccc5)ccc4[nH]c(=O)n3c2=O)cc1`: the affinity in assay [1] corresponds to a Ki of 40 nM.

For the compound `Cc1ccc(-n2nc3c4cc(CCC(=O)O)ccc4[nH]c(=O)n3c2=O)cc1`, the Ki in assay [1] was determined as 1.4 nM.

As to `Cc1ccc(-n2nc3c4cc(CCc5cccnc5)ccc4[nH]c(=O)n3c2=O)cc1`, the Ki in assay [1] was 0.2 nM; in assay [2] it was 0.68 nM; in assay [3], 2.3 nM; in assay [4] it was 9.1 nM; in assay [5] it was 4.4 nM. Besides, the Ratio Ki in assay [7] came to 3; in assay [8], 13.

`Cc1ccc(-n2nc3c4cc(Cc5cccc(F)c5)ccc4[nH]c(=O)n3c2=O)cc1`: in assay [1], affinity was put at a Ki of 2.1 nM.
